In ChEMBL document CHEMBL3407350, “Synthesis and anti-hepatitis B virus activity of C4 amide-substituted isosteviol derivatives” (Bioorg Med Chem, 2015):
Converted amounts (≈) assume the structure as drawn.

Assays:
[1] = Cytotoxicity against human HepG2(2.2.15) cells; format: cell-based; conditions: read-out: TC50 (the source's name)
How it was run: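 Cytotoxicity by MTS: HepG2 2.2.15 cells seeded at 4×10^4 cells/ml for 24 h, exposed to serial dilutions 2.5–160 µg/ml for 3 days; four replicates, viability expressed relative to untreated control; TC50 as 50% cytotoxic concentration.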

[2] = Selectivity index, ratio of TC50 for human HepG2(2.2.15) cells to IC50 for HBV infected in human HepG2(2.2.15) cells assessed as inhibition of viral DNA replication
How it was run: (§1)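 Selectivity index computed as TC50 (MTS, HepG2 2.2.15, 3 days) divided by IC50 for HBsAg, HBeAg or virion DNA inhibition in the same cell line.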

Hepatitis B virus [3] = assay: Antiviral activity against HBV infected in human HepG2(2.2.15) cells assessed as inhibition of viral DNA replication; format: functional, organism-based
How it was run: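 Secreted virion DNA from HepG2 2.2.15 cells after 3 days of compound treatment; HBV DNA isolated from conditioned medium and quantified by SYBR Green real-time PCR (45 cycles, 95 °C 15 s / 58 °C 1 min); mean and SD, n = 3; IC50 as 50% inhibitory concentration.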

Hepatitis B virus [4] = assay: Antiviral activity against HBV infected in human HepG2(2.2.15) cells assessed as inhibition of surface antigen secretion by EIA; format: functional, organism-based
How it was run: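 HepG2 2.2.15 cells (HepG2 stably carrying a head-to-tail HBV DNA dimer; MEM, 10% FBS, 37 °C, 5% CO2) treated with compound for 3 days; conditioned medium assayed for secreted HBsAg and HBeAg by enzyme immunoassay; mean and SD, n = 3; IC50 taken as 50% inhibitory concentration.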

[5] = Selectivity index, ratio of TC50 for human HepG2(2.2.15) cells to IC50 for HBV infected in human HepG2(2.2.15) cells assessed as inhibition of surface antigen secretion; how it was run: as §1

Compound	CC50 [1]	Selectivity Index [2]	IC50 (Hepatitis B virus [3])	IC50 (Hepatitis B virus [4])	Selectivity Index [5]
Nc1ccn([C@@H]2CS[C@H](CO)O2)c(=O)n1 [LAMIVUDINE]	205 µg/mL (≈ 894 µM)	5	41 µg/mL (≈ 179 µM)	49.1 µg/mL (≈ 214 µM)	4.17
C[C@@]12CC[C@@H]3[C@@](CC[C@H]4[C@@]3(C)CCC[C@@]4(C)NC(=O)c3ccc(C#N)cc3)(CC1=O)C2	10.8 µg/mL (≈ 25.8 µM)	–	–	8.45 µg/mL (≈ 20.2 µM)	1.28
C[C@@]12CC[C@@H]3[C@@](CC[C@H]4[C@@]3(C)CCC[C@@]4(C)NC(=O)c3ccc(I)cc3)(CC1=O)C2	10.5 µg/mL (≈ 20.3 µM)	–	–	–	–
COc1ccc(C(=O)N[C@]2(C)CCC[C@@]3(C)[C@@H]4CC[C@@]5(C)C[C@]4(CC[C@@H]32)CC5=O)cc1	22.4 µg/mL (≈ 53 µM)	–	–	18.8 µg/mL (≈ 44.3 µM)	1.2
C[C@@]12CC[C@@H]3[C@@](CC[C@H]4[C@@]3(C)CCC[C@@]4(C)NC(=O)c3ccc(Cl)cc3)(CC1=O)C2	21.6 µg/mL (≈ 50.6 µM)	–	–	20.8 µg/mL (≈ 48.7 µM)	1.04
C[C@@]12CC[C@@H]3[C@@](CC[C@H]4[C@@]3(C)CCC[C@@]4(C)NC(=O)c3ccc(Br)cc3)(CC1=O)C2	14.9 µg/mL (≈ 31.5 µM)	–	–	10.5 µg/mL (≈ 22.3 µM)	1.41
O=c1[nH]cc(F)c(=O)[nH]1 [FLUOROURACIL]	6.12 µg/mL (≈ 47 µM)	–	–	–	–
